Only some compounds are listed: those with a hit (about 1.7% of all), similar ones and a draw of the others.
PGC1a acetyl inh – inhibitors of PGC1a acetylation signal, primary screen, cell-based, U2OS, AlphaScreen, inhibitor mode; AID 651687, 2012; inhibition, % at 15.6 µM; 0.17% of 350,000 active; AlphaScreen anti-acetyl-lysine; with virally co-expressed GCN5 acetyltransferase;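 active = every replicate shows inhibition of at least 40%; inconclusive = mean inhibition at least 40% but some replicate below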;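 also: 0% = neutral control wells and 100% = positive control wells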
ARNT-TACC3 inh – disruptors of ARNT/TACC3 protein interaction, primary screen, biochemical, AlphaScreen, single concentration; Transforming acidic coiled-coil-containing protein 3 (Homo sapiens), Q9Y6A5; AlphaScreen His-ARNT PAS-B/GST-TACC3 binding, luminescence; TACC3 fragment carries E629A point mutation; inhibition, % at 9.99 µM; 0.66% of 390,000 active; AID 623870, 2012;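 active = mean inhibition of replicates at least 50% and at least half of replicates each reaching 50%; inconclusive = half or more replicates reach 50% but mean below 50%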;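 also: 0% = complete ARNT plus TACC3 wells and 100% = ARNT alone without TACC3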
CFTR F508del cor – F508del CFTR correction, initial screen, CFBE line, single point | CFBE cells, YFP halide quenching; stimulated with forskolin plus potentiator P3; % fluorescence drop versus neutral controls | activity (quench increase), % at 7.58 µM | 0.36% of 350,000 active | AID 720511, 2013;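 active = mean added fluorescence quench of at least 8% versus neutral control, with both replicates also reaching 8%; inconclusive = only one of the mean or replicate conditions met; inactive = mean below 8% and not both replicates reaching 8%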;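 also: cells transiently co-express mutant CFTR-F508del with the halide-sensitive YFP; corrector assay measuring rescue of mutant channel to the surface after 24 h compound exposure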
CAL PDZ FP-1 – CAL PDZ peptide-binding inhibitors, primary screen, biochemical, fluorescence polarization, Cer-tagged CAL PDZ, HTS; AID 504414, 2011; 0.02% of 330,000 active; inhibition, % at 20 µM; Golgi-associated PDZ and coiled-coil motif-containing protein (Homo sapiens), Q9HD26; purified CAL PDZ, TMR-peptide fluorescence polarization, 1 h;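 active = highest replicate inhibition of at least 40%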;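 also: plate controls were DMSO neutral control wells for no effect and unlabeled competitor peptide control wells for full effect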
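Read-out basis: mP drop reported as inhibition | Assay system: Tagged CAL PDZ protein CerCALP, purified | Benchmarks: Unlabelled peptide for full inhibition, DMSO wells as neutral | Schedule: 1 h incubation at room temperature before polarization reading | Buffer or medium: Sodium phosphate/NaCl buffer pH 7.4 with TCEP, IgG, Thesit | Doses: Single point, 20 µM | Measured by: Fluorescence polarization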
miR-122 sensor – miR-122 Renilla sensor signal increase in Huh7, primary screen, miR-122 inhibitor project, cell-based, single point, plate reader | Huh7 miR-122 Renilla luciferase sensor, 48 h; neutral wells = 0, positive control = 100 | activation (reporter increase), % at 12.5 µM | 0.3% of 340,000 active;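 active = mean replicate activation score at least 90 and every replicate individually at or above 90; inconclusive = only one of the two criteria met; inactive = neither criterion met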;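 also: higher luciferase means less miR-122 activity so hits act as miR-122 inhibitors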
CAL PDZ FP-2 – untagged CAL PDZ binding inhibitors, primary screen, biochemical, fluorescence polarization, HTS | purified CAL PDZ, TMR-peptide fluorescence polarization, 1 h | AID 602252, 2012 | Golgi-associated PDZ and coiled-coil motif-containing protein (Homo sapiens), Q9HD26 | 0.92% of 300,000 active | inhibition, % at 24.9 µM;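 active = mean inhibition of at least 30% with at least half of replicates also reaching 30%; inconclusive = no clear call, values can overlap the other calls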;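 also: 0% = DMSO neutral control and 100% = excess unlabeled competitor peptide PRC23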
The depositor's hits bear a star; ? = inconclusive; . = no result given; + = active, no number; [ ] = another dose, or the depositor's remark.

SMILES	PGC1a acetyl inh	ARNT-TACC3 inh	CFTR F508del cor	CAL PDZ FP-1	miR-122 sensor	CAL PDZ FP-2
O=C([C@@H]1[C@@H](CO)[C@@H]2Cn3c(cccc3=O)[C@@H]2N1CCC(F)(F)F)N1CCCCC1	.	9.3*	.	.	.	.
COc1cc(C2CC(=O)C3=C(C2)Nc2ncnn2C3c2cccs2)cc(OC)c1OC (stereo unspecified)	7	.	.	.	3	.
CNS(=O)(=O)c1cccc(C(=O)OCC(=O)c2cc(C)n(-c3ccc4c(c3)OCO4)c2C)c1	9	5	.	-1	-8	-2
O=C1C2C3CC(C(Br)C3Br)C2C(=O)N1CC1CCCO1 (stereo unspecified)	1	-3	0	2	-5	-4
O=C(NC[C@H]1CC[C@@H]2[C@@H](CN2S(=O)(=O)c2ccccc2[N+](=O)[O-])O1)C1CC1	.	.	-3	.	.	.
CCS(=O)(=O)Nc1ccc2c(c1)C(=O)N(C)C[C@@H](OC)[C@@H](C)CN(C(=O)COC)[C@@H](C)CO2	-5	29	-2	.	.	.
CC(=O)OCC1OC(Sc2cccc3cccnc23)C(OC(C)=O)C(OC(C)=O)C1OC(C)=O (stereo unspecified)	-22	68*	.	1	-5	-5
COc1ccccc1NCC(=O)N/N=C/c1c(O)ccc2ccccc12	25	6	-2	.	-14	1
CN(C)c1ncnc2c1ccn2C1OC(CO)C(O)C1O (stereo unspecified)	52*	-5	-4	0	.	-1
CN1CCN(/N=C/c2ccc(N(c3ccccc3)c3ccccc3)cc2)CC1	56*	-2	-1	1	-13	8
O=S(=O)(NCc1ccc(Cl)cc1Cl)c1ccc(N2CCOCC2)nc1	-3	-9	-1	-1	5	36*
Cc1noc(C)c1S(=O)(=O)Nc1ccc2c(c1)C(=O)N([C@@H](C)CO)C[C@H](C)[C@@H](CN(C)S(=O)(=O)c1cccs1)OCCCC[C@@H](C)O2	.	3	-2	.	37[16.7 µM]	.
COc1cc(/C=N/Nc2nc3ccccc3s2)ccc1OC(=O)c1ccccc1F	.	-5	.	-2	.	72*
CCSc1nc2nccnc2c(=O)[nH]1	9	6	0	0	-12	96*
N#Cc1ccc(NC(=S)N2CCC3CC2c2cc(-c4ccc5c(c4)OCO5)ccc23)cc1 (stereo unspecified)	-14	.	-2	.	110*	.
O=C(C[C@H]1C=C[C@H](NC(=O)CCN2CCCCC2)[C@H](CO)O1)Nc1ccc(-c2ccccc2)cc1	-11	-29	-3	.	-6[16.7 µM]	.
CC(C)CC1NC(=S)N(C2CCCCC2)C1=O (stereo unspecified)	12	-20	.	0	-2	4
COc1ccc(NC(=O)NC2(C(=O)N3CCN(C)CC3)CCCCC2)cc1	-8	-2	1	10	3	61*
C#CCOCCOCCOCCNc1nc(N2CCN(C(=O)[C@H](CCC(=O)O)n3cc([C@@H](N)CCCCN)nn3)CC2)nc(N2CCN(C(=O)[C@H](CCC(=O)O)n3cc([C@@H](N)CCCCN)nn3)CC2)n1	.	6	-3	1	.	0
OC[C@@H]1[C@H](c2ccc(C#CC3CCCC3)cc2)[C@H]2CN(CCC(F)(F)F)CCCCN12	81*	14	6	.	-24[16.7 µM]	.
CC(C)(O)C#Cc1ccc(C(=O)NC(CCCNC(N)=O)C(=O)O)s1 (stereo unspecified)	82*	-5	-1	-2	-3	1
COCc1[nH]nc2c1C(c1c(F)cccc1Cl)C(C#N)=C(N)O2 (stereo unspecified)	-3	-8	.	0	-5	-1
CC(C)(C)OC(=O)N1CCN(C(=O)c2cccnc2Cl)CC1	0	-3	0	-1	.	.
CCOC(=O)Nc1ccc(S(=O)(=O)Nc2nc(C)cc(C)n2)cc1	-1	-16	-1	-2	0	.
c1ccc(-c2csc(NC3=NCCCCC3)n2)cc1	-10	-8	11*	-2	1	17
SMILES	PGC1a acetyl inh	ARNT-TACC3 inh	CFTR F508del cor	CAL PDZ FP-1	miR-122 sensor	CAL PDZ FP-2
COc1ccc(S(=O)(=O)N2CCC(C(=O)N[C@H](C(=O)N3CCCC3)C(C)C)CC2)cc1	-16	1	0	0	-5	94*
O=C(Nc1ccccc1)N1CCCCN2[C@@H](CO)[C@H](c3ccc(C#Cc4ccccc4)cc3)[C@@H]2C1	-2	23	8.1*	.	-16[16.7 µM]	.
COc1ccc(C(=O)C(CN2CCOCC2)c2ccccc2)cc1F (stereo unspecified)	114*	-2	.	-1	2	-1
CCCCC(=O)NC(c1ccc(N(CC)CC)cc1)c1ccc2cccnc2c1O (stereo unspecified)	.	37	7	-1	.	6
CC(=O)Nc1ccc(Nc2nc(-c3cc4ccccc4oc3=O)cs2)cc1	5	-1	0	-1	-6	5
CC(=O)c1ccc(NC(=S)N(CCCN(C)C)Cc2ccccc2)cc1	3	-1	-4	0	6	58*
CCN(CC)C(=O)c1csc(Nc2ccc(C)cc2)n1	.	4	.	0	5	1
N[C@@H](C(=O)N[C@@H]1C(=O)N2C(C(=O)O)=C(Cl)CS[C@H]12)c1ccccc1	-4	40*	0	0	1	0
COc1cccc(-c2ccc3c(c2)[C@@H]2[C@@H](CCN2S(=O)(=O)c2cn(C)cn2)[C@@H](CO)N3)c1	-10	+	0	.	43[16.7 µM]	.
CC(=O)Nc1ccc(S(=O)(=O)NNC(=O)C(=O)NNc2ccccn2)cc1	11	75*	-1	-3	4	0
O=C(Cc1ccccn1)NCC[C@@H]1CC[C@@H](NC(=O)Nc2ccccc2)[C@H](CO)O1	-2	13	5	.	.	.
COc1ccc(S(=O)(=O)N(C)C[C@@H]2Oc3c(NC(=O)C4CC4)cccc3C(=O)N([C@H](C)CO)C[C@H]2C)cc1	2	-8	-2	.	-2[16.7 µM]	.
O=C(N/N=C/c1ccc(O)cc1)Nc1cccc2nsnc12	16	-1	-12	4	.	31*
N#Cc1nc(NCC(F)F)nc(Nc2cc(F)cc(F)c2)n1	.	-9	8.0*	-2	.	5
CCCNC(=O)C[C@H]1CC[C@@H]2[C@H](COC[C@@H](O)CN2C(=O)CC)O1	0	22	-2	.	-6[16.7 µM]	.
Cc1ccc(NC2OC(CO)C(O)C2O)cc1[N+](=O)[O-] (stereo unspecified)	-3	-2	.	0	4	3
O=C(OCc1ccccc1Cl)c1ccccc1C(=O)c1ccccc1	-8	-22	.	-3	137*	-2
C[C@@H]1CN([C@H](C)CO)C(=O)CCCn2cc(nn2)CO[C@H]1CN(C)Cc1ccc(-c2ccccc2)cc1	4	1	0	.	-1[16.7 µM]	.
Cc1ccc(/C=N/NC(=O)c2c(-c3ccccc3)noc2C)c(O)c1	.	47*	11*	-3	6	-5
CCCN(CC(=O)Nc1ccccc1OC)C(=O)CSC(=S)N1CCCC1	-20	15	2	0	-1	60*
COc1cccc(-c2ccc([C@H]3[C@@H](C#N)N(C(=O)Cc4ccccc4)[C@@H]3CO)cc2)c1	-18	18	3	.	.	.
COc1ccc(NC(=O)COC(=O)C2CCN(S(=O)(=O)c3cccs3)CC2)cc1	-13	-30	-1	-1	-6	2
